This note sets out measurements from ChEMBL document CHEMBL3124881, “New perspectives on the synthesis and antichagasic activity of 3-alkoxy-1-alkyl-5-nitroindazoles” (Eur J Med Chem, 2014).

The subject of data set [1] is Trypanosoma cruzi. The experiment in a line: Antitrypanosomal activity against Trypanosoma cruzi (IRHOD/CO/2008/SN3) infected in BALB/c mouse assessed as reduction in parasitemia at 1 mg/kg/day, ip treated from day 5 to day 10 post-infection measured on day 30 post-infection relative to control. Format: functional. The arrangement: scale not given: the % may be the effect or the level left. The following applies: route intraperitoneal. In outline:
(§1)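 Female BALB/c mice (groups of three) infected ip with 1 × 10⁵ metacyclic forms. Given 1 mg/kg/day ip for five days (days 5–10 post-infection); infected untreated controls included. Mandibular-vein blood (5 µL) diluted 1:15 in citrate/lysis buffer, with trypomastigotes/mL counted every 3–4 days. Mean values reported.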

Data set [2] deals with Trypanosoma cruzi. Nature of the data set: Antitrypanosomal activity against Trypanosoma cruzi (IRHOD/CO/2008/SN3) infected in BALB/c mouse assessed as reduction in parasite specific antibodies level at 1 mg/kg/day, ip treated from day 5 to day 10 post-infection measured from day 30 to day 120 post-infection by ELISA. Format: functional, organism-based. In outline: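 Female BALB/c mice (6–8 weeks, 20–25 g, groups of three) infected ip with 1 × 10⁵ metacyclic forms. Dosed 1 mg/kg/day ip on days 5–10 post-infection; infected untreated controls included. ELISA on blood diluted 1:50 in PBS, using excreted Fe-SOD antigen from epimastigotes, at days 30 and 120. Read-out is ΔA490 (day 120 minus day 30).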
On the technique in general: ELISA stands for enzyme-linked immunosorbent assay.

The subject of data set [3] is Trypanosoma cruzi. The experiment in a line: Antitrypanosomal activity against Trypanosoma cruzi (IRHOD/CO/2008/SN3) epimastigotes assessed as plasma membrane with scalloped appearance with undulations and discontinuities at IC25 after 96 hrs by transmission electron microscopic analysis. The class given is functional, organism-based.
In data set [4] the test system is Trypanosoma cruzi. The experiment in a line: Antitrypanosomal activity against Trypanosoma cruzi (IRHOD/CO/2008/SN3) infected in African green monkey Vero cells assessed as reduction in number of trypomastigotes at IC25 treated for 12 hrs followed by compound-washout measured after 10 days by microscopic analysis relative to control. Format: functional. In outline:
(§2)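 Vero cells grown 2 days, then infected with metacyclic forms at 10:1. Drugs at IC25 added immediately after infection for 12 h at 37 °C, 5% CO2, then removed by washing. Cultures grown 10 days with medium renewed every 48 h. Methanol-fixed, Giemsa-stained preparations: % infected cells and amastigotes per infected cell over 200 host cells; trypomastigotes counted in the medium. Means of three experiments.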

In data set [5] the test system is Trypanosoma cruzi. Nature of the data set: Antitrypanosomal activity against Trypanosoma cruzi (IRHOD/CO/2008/SN3) infected in African green monkey Vero cells assessed as reduction in number of amastigotes at IC25 treated for 12 hrs followed by compound-washout measured after 10 days by microscopic analysis relative to control. The class given is functional. In a few lines: as §2

Data set [6] can be described thus: Toxicity in BALB/c mouse assessed as survival at 1 mg/kg/day, ip relative to control. The class given is organism-based. Also on record: route intraperitoneal. The conditions noted are these: in vivo. In a few lines:
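Female BALB/c mice (6-8 weeks, 20-25 g), groups of three, infected ip with 1 × 10⁵ T. cruzi SN3 metacyclic forms. Dosing ip at 1 mg/kg/day for five consecutive days (days 5-10 post-infection). Controls were uninfected, infected-untreated and uninfected-treated groups. Mice followed to day 120 post-infection, with deaths recorded.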

Data set [7] relates to Trypanosoma cruzi. Nature of the data set: Antitrypanosomal activity against Trypanosoma cruzi (IRHOD/CO/2008/SN3) infected in BALB/c mouse assessed as reduction in parasitemia at 1 mg/kg/day, ip treated from day 5 to day 10 post-infection measured on day 14 post-infection. The class given is functional, organism-based. In a few lines: as §1
In data set [8] the test system is Trypanosoma cruzi. The experiment in a line: Antitrypanosomal activity against Trypanosoma cruzi (IRHOD/CO/2008/SN3) epimastigotes assessed as disruption of cytoskeleton with disorganization of microtubule structure at IC25 after 96 hrs by transmission electron microscopic analysis. Format: functional, organism-based.
The test system of data set [9] is Trypanosoma cruzi. Nature of the data set: Antitrypanosomal activity against Trypanosoma cruzi (IRHOD/CO/2008/SN3) infected in African green monkey Vero cells assessed as reduction in infection rate at IC25 treated for 12 hrs followed by compound-washout measured after 10 days by microscopic analysis relative to control. Format: functional. In outline: as §2

Active and inactive are the calls of the source. The calls are words filed in the database; no cut-off is given here.

Consider `O=C(Cn1ccnc1[N+](=O)[O-])NCc1ccccc1` [BENZNIDAZOLE], for which, in the data set on Trypanosoma cruzi [1], the Activity was 23%. The outcome with Trypanosoma cruzi [2], in the data set with Trypanosoma cruzi [3], with Trypanosoma cruzi [7] and in the data set on Trypanosoma cruzi [8] was Active. Besides, the “inhibition (INH)” value in the data set with Trypanosoma cruzi [4] is recorded as 41%; with Trypanosoma cruzi [5] it was 37%; in the data set with Trypanosoma cruzi [9], 19%. In [6], the survival was 80%.
